The values that follow come from ChEMBL document CHEMBL4393735, “Molecular modelling, synthesis, and biological evaluations of a 3,5-disubstituted isoxazole fatty acid analogue as a PPARα-selective agonist” (Bioorg Med Chem, 2019).

Active and inactive are the calls of the source. The rule behind the calls is not given here.

In this assay the target is T1, Peroxisome proliferator-activated receptor alpha (Homo sapiens) (UniProt Q07869).
T1 sequence (whole entry): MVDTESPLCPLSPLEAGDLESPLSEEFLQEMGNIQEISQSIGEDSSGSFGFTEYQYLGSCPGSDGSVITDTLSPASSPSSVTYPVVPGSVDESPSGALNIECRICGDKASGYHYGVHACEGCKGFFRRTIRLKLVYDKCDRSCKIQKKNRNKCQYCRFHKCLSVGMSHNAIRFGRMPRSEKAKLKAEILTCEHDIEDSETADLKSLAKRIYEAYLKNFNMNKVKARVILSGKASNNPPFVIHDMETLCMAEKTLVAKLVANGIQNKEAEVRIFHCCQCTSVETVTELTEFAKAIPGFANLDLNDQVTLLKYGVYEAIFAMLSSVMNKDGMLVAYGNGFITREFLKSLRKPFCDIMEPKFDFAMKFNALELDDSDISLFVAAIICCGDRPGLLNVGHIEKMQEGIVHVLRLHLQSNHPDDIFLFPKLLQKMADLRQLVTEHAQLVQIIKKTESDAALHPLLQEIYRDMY
In words: Agonist activity at full length human FLAG-tagged GAL4-DBD fused PPARalpha LBD (168 to 468 residues) expressed in COS1 cells transfected with hRXRalpha and pGL3-CPT1AInt PPRE mutant assessed as CPT1A mRNA level at 50 uM measured after 18 hrs by dual luciferase reporter gene assay. It counts as cell-based. In a few lines:
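COS-1 cells were transfected with full-length human PPARα (or PPARγ) plus RXRα expression plasmids, with a wild-type or PPRE-mutated CPT1A-intronic (or PLIN1) luciferase reporter and pRL-CMV. Cells were treated with 50 μM in 0.1% DMSO (final) for 18 h. Dual-luciferase read-out normalized to DMSO control. Three biological replicates in quadruplicate, mean ± SEM.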
For orientation: In a reporter assay the amount or activity of a reporter protein is the signal.

Turning to `CCCCCCCc1cc(CCCCCC(=O)O)no1`, the result was inactive.
